ChEMBL document CHEMBL1152647, “Hybrid pharmacophore design and synthesis of isatin-benzothiazole analogs for their anti-breast cancer activity” (Bioorg Med Chem, 2009)
Activity calls are given as the source filed them. No cut-off for these calls is given here.

How the values were obtained:
MCF7 [1] = assay: Cytotoxicity against human MCF7 cells after 48 hrs by SRB assay; format: functional; conditions: MCF7, 48 h
In short: (§1)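 Cancer lines grown in RPMI 1640 with 10% FBS and 2 mM L-glutamine; 184B5 and MCF10A grown in supplemented mammary epithelial basal medium. 5000–10,000 cells/well seeded, 24 h at 37 °C and 5% CO₂. Seven serially diluted concentrations added, final DMSO ≤0.1%, 48 h exposure. Fixed with 10% TCA (final) at 4 °C, stained with 0.4% SRB, solubilized in 10 mM Tris, A515–564. Growth % = (Ti−Tz)/(C−Tz)×100; GI50 from sigmoidal variable-slope fit; triplicates, ≥2 independent experiments.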

[2] = Cytotoxicity against human 184B5 cells after 48 hrs by SRB assay; format: cell-based; in short: as §1
MDA-MB-468 [3] = assay: Cytotoxicity against human MDA-MB-468 cells after 48 hrs by SRB assay; format: functional; conditions: MDA-MB-468, 48 h; in short: as §1
MDA-MB-231 [4] = assay: Cytotoxicity against human MDA-MB-231 cells after 48 hrs by SRB assay; format: functional; conditions: MDA-MB-231, 48 h; in short: as §1
[5] = Cytotoxicity against human MCF10A cells after 48 hrs by SRB assay; format: cell-based, MCF-10A; in short: as §1
MCF7 [6] = assay: Cell cycle arrest in human MCF7 cells assessed as accumulation at S phase at 20 uM after 24 hrs by flow cytometry (Rvb=17%); format: functional
In short: (§2)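 MCF7 or MCF10A cells treated with compound at 20 or 40 µM for 24 h, with DMSO-treated negative control. 2.0 × 10⁶ cells pelleted and fixed in ice-cold 70% ethanol (30 min to overnight, −20 °C), then washed in PBS. Stained 30 min at 37 °C with 100 µg/mL PI, 100 µg/mL RNase A, 0.3% NP-40 and 0.1% sodium citrate. DNA content read by flow cytometry; G0/G1, S and G2/M fractions taken from DNA histograms.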

MCF7 [7] = assay: Cell cycle arrest in human MCF7 cells assessed as accumulation at G2/M phase at 20 uM after 24 hrs by flow cytometry (Rvb=12%); format: functional; in short: as §2
MCF-10A [8] = assay: Cell cycle arrest in human MCF10A cells assessed as accumulation at S phase at 20 uM after 24 hrs by flow cytometry; format: functional, cell-based; in short: as §2
MCF7 [9] = assay: Cell cycle arrest in human MCF7 cells assessed as accumulation at G2/M phase at 40 uM after 24 hrs by flow cytometry; format: functional, cell-based; in short: as §2
MCF-10A [10] = assay: Cell cycle arrest in human MCF10A cells assessed as accumulation at G2/M phase at 20 uM after 24 hrs by flow cytometry; format: functional, cell-based; in short: as §2
MDA-MB-468 [11] = assay: Selectivity ratio of GI50 for human 184B5 cells to GI50 for human MDA-MB-468 cells
In short: (§3)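 Ratio of non-cancer to cancer GI50, each from 48 h SRB growth assays (seven concentrations, sigmoidal variable-slope fit, triplicates in ≥2 independent experiments).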

MDA-MB-231 [12] = assay: Selectivity ratio of GI50 for human MCF10A cells to GI50 for human MDA-MB-231 cells; in short: as §3

Compound | GI50 (MCF7 [1]) [µM] | GI50 at 48 h [2] [µM] | GI50 (MDA-MB-468 [3]) [µM] | GI50 (MDA-MB-231 [4]) [µM] | GI50 at 48 h [5] [µM] | Activity (MCF7 [6]) | Activity (MCF7 [7]) | Activity (MCF-10A [8]) | Activity (MCF7 [9]) | Activity (MCF-10A [10]) | RatioGI50 (MDA-MB-468 [11]) | RatioGI50 (MDA-MB-231 [12])
Cc1ccc2nc(/N=C3\C(=O)N(CN4CCCCC4)c4cccc(Br)c43)sc2c1 | 39.1 | 85.2 | 24 | 38.2 | 18.4 |  |  |  |  |  |  | 
O=C1C(=O)N(CN2CCCCC2)c2ccccc21 | 41.2 | 68 | 24.1 | 38 | 41.8 |  |  |  |  |  |  | 
Cc1ccc2nc(/N=C3\C(=O)N(CN4CCOCC4)c4ccccc43)sc2c1 | 14.6 | 30.6 | 17.6 | 19.8 | 38.5 | inactive | inactive | inactive | Active | inactive |  | 
Cc1ccc2nc(/N=C3\C(=O)N(CN(C)C)c4cccc(Br)c43)sc2c1 | 17.9 | 74.8 | 27.4 | 49 | 21.8 |  |  |  |  |  |  | 
CCN(CC)CN1C(=O)/C(=N\c2nc3ccc(C)cc3s2)c2ccccc21 | 74.8 | 27.5 | 63.5 | 32.7 | 20.4 |  |  |  |  |  |  | 
O=C1C(=O)N(CN(c2ccccc2)c2ccccc2)c2ccccc21 | 23.7 | 33.7 | 21.5 | 24.8 | 73 |  |  |  |  |  |  | 
Cc1ccc2nc(/N=C3\C(=O)N(CN4CCCCC4)c4ccccc43)sc2c1 | 37.8 | 34.9 | 65.6 | 34.5 | 38.9 |  |  |  |  |  |  | 
O=C1C(=O)N(CN2CCOCC2)c2ccccc21 | 52.3 | 78.7 | 28.2 | 57.6 | 72.1 |  |  |  |  |  |  | 
CCN(CC)CN1C(=O)C(=O)c2c(Cl)cccc21 | 34 | 22.5 | 28.3 | 44.5 | 35 |  |  |  |  |  |  | 
CCN(CC)CN1C(=O)/C(=N\c2nc3ccc(C)cc3s2)c2c(Cl)cccc21 | 19.2 | 87.8 | 27.3 | 20.4 | 43.9 |  |  |  |  |  |  | 
O=C1C(=O)N(CN2CCOCC2)c2cccc(Br)c21 | 65.6 | 79.5 | 54 | 29.7 | 82.3 |  |  |  |  |  |  | 
CCN(CC)CN1C(=O)C(=O)c2ccccc21 | 44.1 | 41.7 | 35.9 | 60.6 | 73.6 |  |  |  |  |  |  | 
Cc1ccc2nc(/N=C3\C(=O)N(CN(c4ccccc4)c4ccccc4)c4cccc(Cl)c43)sc2c1 | 24.3 | 67.8 | 85 | 54 | 70 |  |  |  |  |  |  | 
CN(C)CN1C(=O)C(=O)c2c(Cl)cccc21 | 87.8 | 130 | 107 | 138 | 82.3 |  |  |  |  |  |  | 
Cc1ccc2nc(/N=C3\C(=O)N(CN(C)C)c4cccc(Cl)c43)sc2c1 | 20.7 | 5.77 | 28.1 | 10.9 | 7.02 |  |  |  |  |  |  | 
CCN(CC)CN1C(=O)/C(=N\c2nc3ccc(C)cc3s2)c2c(Br)cccc21 | 30.2 | 34.3 | 43.1 | 28.7 | 16.1 |  |  |  |  |  |  | 

Compound | GI50 (MCF7 [1]) [µM] | GI50 at 48 h [2] [µM] | GI50 (MDA-MB-468 [3]) [µM] | GI50 (MDA-MB-231 [4]) [µM] | GI50 at 48 h [5] [µM] | Activity (MCF7 [6]) | Activity (MCF7 [7]) | Activity (MCF-10A [8]) | Activity (MCF7 [9]) | Activity (MCF-10A [10]) | RatioGI50 (MDA-MB-468 [11]) | RatioGI50 (MDA-MB-231 [12])
Cc1ccc2nc(/N=C3\C(=O)N(CN4CCCCC4)c4cccc(Cl)c43)sc2c1 | 30.9 | 82.3 | 19.8 | 55.8 | 30.2 |  |  |  |  |  |  | 
CCN(CC)CN1C(=O)C(=O)c2c(Br)cccc21 | 20.2 | 172 | 11.7 | 20.2 | 113 | 8% | 38% | inactive |  | inactive | 14.7 | 5.6
Cc1ccc2nc(/N=C3\C(=O)N(CN(C)C)c4ccccc43)sc2c1 | 29.2 | 15.6 | 35.5 | 19.2 | 13.4 |  |  |  |  |  |  | 
O=C1C(=O)N(CN2CCCCC2)c2cccc(Cl)c21 | 51.2 | 93.7 | 82.8 | 26.5 | 70.7 |  |  |  |  |  |  | 
Cc1ccc2nc(/N=C3\C(=O)N(CN(c4ccccc4)c4ccccc4)c4cccc(Br)c43)sc2c1 | 30.2 | 70.2 | 82.3 | 75.1 | 67.9 |  |  |  |  |  |  | 
O=C1C(=O)N(CN2CCOCC2)c2cccc(Cl)c21 | 29.2 | 79.8 | 61.5 | 61.5 | 78.5 |  |  |  |  |  |  | 
CCN(CC)CCCC(C)Nc1ccnc2cc(Cl)ccc12 (stereo not drawn) [CHLOROQUINE] |  | 76.1 |  |  | 81.3 |  |  |  |  |  |  | 
Cc1ccc2nc(/N=C3\C(=O)N(CN(c4ccccc4)c4ccccc4)c4ccccc43)sc2c1 | 39.1 | 27.2 | 17.7 | 34.1 | 34 |  |  |  |  |  |  | 
Cc1ccc2nc(/N=C3\C(=O)N(CN4CCOCC4)c4cccc(Br)c43)sc2c1 | 12 | 29.9 | 24.8 | 94.6 | 33.2 |  |  |  |  |  |  | 
O=C1C(=O)N(CN2CCCCC2)c2cccc(Br)c21 | 31.4 | 85.2 | 35.3 | 30.2 | 66.9 |  |  |  |  |  |  | 
Cc1ccc2nc(/N=C3\C(=O)N(CN4CCOCC4)c4cccc(Cl)c43)sc2c1 | 21.5 | 63.5 | 24 | 37.1 | 62.3 |  |  |  |  |  |  | 
O=C1C(=O)N(CN(c2ccccc2)c2ccccc2)c2cccc(Br)c21 | 110 | 98.5 | 63.2 | 51.1 | 85.8 |  |  |  |  |  |  | 
CN(C)CN1C(=O)C(=O)c2c(Br)cccc21 | 57.6 | 77.9 | 49 | 93.7 | 67.8 |  |  |  |  |  |  | 
O=C1C(=O)N(CN(c2ccccc2)c2ccccc2)c2cccc(Cl)c21 | 29.7 | 96.8 | 14.3 | 31.4 | 77.2 |  |  |  |  |  |  | 
CN(C)CN1C(=O)C(=O)c2ccccc21 | 40.5 | 73.7 | 50.1 | 65.6 | 150 |  |  |  |  |  |  | 
